Measurements as given in ChEMBL document CHEMBL1157416, “Novel open-chain cytochalsins from the marine-derived fungus Spicaria elegans” (J Nat Prod, 2008).

How the values were obtained:
Assay type in all cases: functional, cell-based
[1] = system: P388; test: Cytotoxicity against mouse P388 cells after 72 hrs by MTT assay; details: P388, 72 h
In short: (§1)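 Cells grown in RPMI-1640 with 10% FBS, 5% CO2/95% air, 37 °C; plated at 5 × 10^4 cells/mL, preincubated 24 h, then compounds added in DMSO at several concentrations for 72 h. MTT (5 mg/mL) added for 4 h, medium replaced by DMSO to dissolve formazan, absorbance read at 570 nm; IC50 values reported.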

[2] = system: Bel-7402; test: Cytotoxicity against human BEL-7402 cells after 72 hrs by MTT assay; details: Bel-7402, 72 h; in short: as §1
[3] = system: HL-60; test: Cytotoxicity against human HL60 cells after 72 hrs by MTT assay; details: HL-60, 72 h; in short: as §1
[4] = system: A549; test: Cytotoxicity against human A549 cells after 72 hrs by MTT assay; details: A549, 72 h; in short: as §1

| Compound | IC50 [1] [µM] | IC50 [2] [µM] | IC50 [3] [µM] | IC50 [4] [µM] |
| --- | --- | --- | --- | --- |
| C/C1=C/CC(=O)O[C@@]23C(=O)N[C@@H](Cc4ccc(O)cc4)[C@@H]2[C@H](C)[C@@]2(C)O[C@H]2[C@@H]3/C=C/C[C@H](C)C1=O | 79 | 94 | 66 | 96 |
| C=C1[C@@H](C)[C@H]2[C@H](Cc3ccccc3)NC(=O)[C@@]2(O)[C@@H](/C=C/C[C@H](C)[C@@H](O)[C@@H](C)O)[C@@H]1O [CYTOCHALASIN Z10] | > 100 | > 100 | 69 | 9.6 |
| C=C1[C@@H](C)[C@H]2[C@H](Cc3ccccc3)NC(=O)[C@@]2(O)[C@@H](/C=C/C[C@H](C)C(=O)[C@H](C)O)[C@@H]1O [CYTOCHALASIN Z11] | 69 | > 100 | 45 | 4.3 |
| CC1=C(C)[C@H]2[C@H](Cc3ccccc3)NC(=O)[C@@]2(O)[C@@H](/C=C/C[C@H](C)[C@@H](O)[C@@H](C)O)[C@@H]1O [CYTOCHALASIN Z12] | > 100 | > 100 | 89 | 92 |
| CC1=C(C)[C@H]2[C@H](Cc3ccccc3)NC(=O)[C@@]2(O)[C@@H](/C=C/C[C@H](C)C(=O)[C@H](C)O)[C@@H]1O [CYTOCHALASIN Z13] | 67 | 88 | 80 | 76 |
| CC(=O)[C@@H](O)[C@@H](C)C/C=C/[C@H]1[C@H](O)C(C)=C(C)[C@H]2[C@H](Cc3ccccc3)NC(=O)[C@@]12O [CYTOCHALASIN Z14] | > 100 | > 100 | > 100 | > 100 |
| CC(=O)[C@H](O)[C@@H](C)C/C=C/[C@H]1[C@H](O)C(C)=C(C)[C@H]2[C@H](Cc3ccccc3)NC(=O)[C@@]12O [CYTOCHALASIN Z15] | > 100 | > 100 | > 100 | > 100 |
